Measured values: article PMC3031457 (Anti-cancer drugs, 2009)
Marks after values point to notes of the source that are not given here.

system: AsPC-1 cells; experiment: Cell cycle analysis by flow cytometry; type: cell-based, human; details: 5 μg/ml, 48 hours, data not shown
Procedure, shortened: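 AsPC-1 cells were trypsinized into 6-well plates and allowed to adhere for 24 h. They were then exposed for 48 h to test compound at 5 or 25 μg/ml, methanol vehicle, medium alone, or 100 nM paclitaxel as positive control. Cells were fixed in ice-cold ethanol (−20°C, 1 h) and stained with propidium iodide plus RNase A (30 min, 37°C) for flow cytometry. Run 3 times.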

Compound	Cell cycle arrest
CSC1=Nc2c(O)c(O)c(Cl)c3c2=C1CCN=3 [Batzelline B]	did not have an effect
Cn1cc2c3c1C(=O)C(N)=C(Cl)C3=NCC2 [Isobatzelline C]	S-phase cell cycle arrest
CSc1c2c3c(n1C)C(=O)C(=O)C(Cl)=C3NCC2 [Batzelline A]	S-phase cell cycle arrest
CSc1c2c3c(n1C)C(=O)C(N)=C(Cl)C3=NCC2 [Isobatzelline A]	S-phase cell cycle arrest
CSc1c2ccnc3c2c(n1C)C(=O)C(N)=C3Cl [Isobatzelline D]	S-phase cell cycle arrest
N=C1C(Cl)=C(N)C(=O)c2[nH]cc(C(O)CO)c21 (centres unmarked) [Secobatzelline A]	S-phase cell cycle arrest
NC1=C(Cl)C(=O)c2c(C(O)CO)c[nH]c2C1=O (centres unmarked) [Secobatzelline B]	did not have an effect
Cn1cc2ccnc3c2c1C(=O)C(N)=C3Cl [Isobatzelline E]	did not have an effect

same assay, conditions: 25 μg/ml, 48 hours

Compound	Cell cycle arrest
CSC1=Nc2c(O)c(O)c(Cl)c3c2=C1CCN=3 [Batzelline B]	S phase
Cn1cc2c3c1C(=O)C(N)=C(Cl)C3=NCC2 [Isobatzelline C]	S phase
CSc1c2c3c(n1C)C(=O)C(=O)C(Cl)=C3NCC2 [Batzelline A]	S phase
CSc1c2c3c(n1C)C(=O)C(N)=C(Cl)C3=NCC2 [Isobatzelline A]	S phase
CSc1c2ccnc3c2c(n1C)C(=O)C(N)=C3Cl [Isobatzelline D]	S phase
N=C1C(Cl)=C(N)C(=O)c2[nH]cc(C(O)CO)c21 (centres unmarked) [Secobatzelline A]	S phase
NC1=C(Cl)C(=O)c2c(C(O)CO)c[nH]c2C1=O (centres unmarked) [Secobatzelline B]	S phase

system: AsPC-1; experiment: Cell viability assay; type: cell-based, human; details: Homo sapiens, ASPC1, 72 h, read-out: IC50 (μM) AsPC-1
Procedure, shortened: (§1)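 Cells were grown in RPMI-1640 with 10% FBS, pyruvate, HEPES, glutamine and antibiotics at 37°C, 5% CO2, and seeded at 6000 cells/well. After 24 h adherence, half the medium was replaced with serially diluted test compound, 5-fluorouracil, or methanol-containing medium. Exposure lasted 72 h. MTT (5 mg/ml solution) was then added for 3 h at 37°C, formazan dissolved in HCl-acidified isopropanol, and absorbance read at 570 nm.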

IC50	Compound
3.62 ± 0.801 µM	N=C1C(Cl)=C(N)C(=O)c2[nH]cc(C(O)CO)c21 (centres unmarked) [Secobatzelline A]
> 19.5 µM	NC1=C(Cl)C(=O)c2c(C(O)CO)c[nH]c2C1=O (centres unmarked) [Secobatzelline B]
> 38.4 µM	O=c1[nH]cc(F)c(=O)[nH]1 [5-Fluorouracil, 5-fluorouracil, reference compound]

Compound	IC50
Cn1cc2c3c1C(=O)C(N)=C(Cl)C3=NCC2 [Isobatzelline C]	1.72 ± 0.168 µM
CSc1c2c3c(n1C)C(=O)C(=O)C(Cl)=C3NCC2 [Batzelline A]	> 17.7 µM

same assay, conditions: read-out: IC50 (μM) AsPC-1; MTT, 72 hours, n=4 ± SE

IC50	Compound
> 18.6 µM	CSC1=Nc2c(O)c(O)c(Cl)c3c2=C1CCN=3 [Batzelline B]
1.74 ± 0.415 µM	CSc1c2c3c(n1C)C(=O)C(N)=C(Cl)C3=NCC2 [Isobatzelline A]
1.48 ± 0.187 µM	CSc1c2ccnc3c2c(n1C)C(=O)C(N)=C3Cl [Isobatzelline D]
> 21.5 µM	Cn1cc2ccnc3c2c1C(=O)C(N)=C3Cl [Isobatzelline E]

system: BxPC-3; experiment: not given; details: read-out: IC50 (μM) BxPC-3; ref Li et al ([14]); cited from earlier work

Compound	IC50
Nc1ccn([C@@H]2O[C@H](CO)[C@@H](O)C2(F)F)c(=O)n1 [Gemcitabine, gemcitabine]	> 250 µM

system: Vero; experiment: Cell viability assay; type: cell-based, African green monkey; details: read-out: IC50 (μM) Vero; MTT, 72 hours, n=4 ± SE; normal cell line
Procedure, shortened: as §1

Compound	IC50
CSC1=Nc2c(O)c(O)c(Cl)c3c2=C1CCN=3 [Batzelline B]	> 18.6 µM
CSc1c2c3c(n1C)C(=O)C(N)=C(Cl)C3=NCC2 [Isobatzelline A]	> 17.7 µM
CSc1c2ccnc3c2c(n1C)C(=O)C(N)=C3Cl [Isobatzelline D]	15.7 ± 1.17 µM
Cn1cc2ccnc3c2c1C(=O)C(N)=C3Cl [Isobatzelline E]	> 21.5 µM

system: Panc-1, AsPC-1, BxPC-3, and MIA-PaCa2; experiment: Cell viability assay; type: cell-based, human; details: Homo sapiens, 72 h, read-out: IC50 in all pancreatic cell lines
Procedure, shortened: as §1

Compound	IC50
Cn1cc2c3c1C(=O)C(N)=C(Cl)C3=NCC2 [Isobatzelline C]	< 10 µM
N=C1C(Cl)=C(N)C(=O)c2[nH]cc(C(O)CO)c21 (centres unmarked) [Secobatzelline A]	< 10 µM

same assay, conditions: read-out: IC50 in all pancreatic cell lines; MTT, 72 hours

IC50	Compound
< 10 µM	CSc1c2c3c(n1C)C(=O)C(N)=C(Cl)C3=NCC2 [Isobatzelline A]
< 10 µM	CSc1c2ccnc3c2c(n1C)C(=O)C(N)=C3Cl [Isobatzelline D]

system: MIA PaCa2; experiment: not given; details: read-out: IC50 (μM) MIA PaCa2; ref Li et al ([14]); cited from earlier work

Compound	IC50
Nc1ccn([C@@H]2O[C@H](CO)[C@@H](O)C2(F)F)c(=O)n1 [Gemcitabine, gemcitabine]	14.5 µM

system: BxPC-3; experiment: Cell viability assay; type: cell-based, human; details: Homo sapiens, BXPC-3, 72 h, read-out: IC50 (μM) BxPC-3
Procedure, shortened: as §1

IC50	Compound
4.09 ± 0.146 µM	N=C1C(Cl)=C(N)C(=O)c2[nH]cc(C(O)CO)c21 (centres unmarked) [Secobatzelline A]
> 19.5 µM	NC1=C(Cl)C(=O)c2c(C(O)CO)c[nH]c2C1=O (centres unmarked) [Secobatzelline B]
5.56 ± 1.64 µM	O=c1[nH]cc(F)c(=O)[nH]1 [5-Fluorouracil, 5-fluorouracil, reference compound]

Compound	IC50
Cn1cc2c3c1C(=O)C(N)=C(Cl)C3=NCC2 [Isobatzelline C]	1.31 ± 0.185 µM
CSc1c2c3c(n1C)C(=O)C(=O)C(Cl)=C3NCC2 [Batzelline A]	> 17.7 µM

same assay, conditions: read-out: IC50 (μM) BxPC-3; MTT, 72 hours, n=4 ± SE

IC50	Compound
> 18.6 µM	CSC1=Nc2c(O)c(O)c(Cl)c3c2=C1CCN=3 [Batzelline B]
2.39 ± 0.218 µM	CSc1c2c3c(n1C)C(=O)C(N)=C(Cl)C3=NCC2 [Isobatzelline A]
1.48 ± 0.18 µM	CSc1c2ccnc3c2c(n1C)C(=O)C(N)=C3Cl [Isobatzelline D]
> 21.5 µM	Cn1cc2ccnc3c2c1C(=O)C(N)=C3Cl [Isobatzelline E]

system: AsPC-1; experiment: not given; details: read-out: IC50 (μM) AsPC-1; ref Li et al ([14]); cited from earlier work

Compound	IC50
Nc1ccn([C@@H]2O[C@H](CO)[C@@H](O)C2(F)F)c(=O)n1 [Gemcitabine, gemcitabine]	> 250 µM

molecular target: topoisomerase II (Homo sapiens, UniProt P11388); experiment: Decatenation reaction of kinetoplast DNA; type: biochemical; details: 25 μg/ml
Procedure, shortened: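 A commercial kit assay was used: 0.2 μg kinetoplast DNA plus 1 U topoisomerase II in ATP/MgCl2/DTT buffer, 20 μl reactions. Test compound was added at 5 or 25 μg/ml (methanol vehicle); 100 μM etoposide in DMSO served as positive control. Reactions ran 30 min at 37°C, were stopped with Sarkosyl loading dye, and resolved on 1% agarose with ethidium bromide. Gel densitometry was used; seven experiments, SEM, Student's t test.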

Chain of topoisomerase II (P11388 whole entry): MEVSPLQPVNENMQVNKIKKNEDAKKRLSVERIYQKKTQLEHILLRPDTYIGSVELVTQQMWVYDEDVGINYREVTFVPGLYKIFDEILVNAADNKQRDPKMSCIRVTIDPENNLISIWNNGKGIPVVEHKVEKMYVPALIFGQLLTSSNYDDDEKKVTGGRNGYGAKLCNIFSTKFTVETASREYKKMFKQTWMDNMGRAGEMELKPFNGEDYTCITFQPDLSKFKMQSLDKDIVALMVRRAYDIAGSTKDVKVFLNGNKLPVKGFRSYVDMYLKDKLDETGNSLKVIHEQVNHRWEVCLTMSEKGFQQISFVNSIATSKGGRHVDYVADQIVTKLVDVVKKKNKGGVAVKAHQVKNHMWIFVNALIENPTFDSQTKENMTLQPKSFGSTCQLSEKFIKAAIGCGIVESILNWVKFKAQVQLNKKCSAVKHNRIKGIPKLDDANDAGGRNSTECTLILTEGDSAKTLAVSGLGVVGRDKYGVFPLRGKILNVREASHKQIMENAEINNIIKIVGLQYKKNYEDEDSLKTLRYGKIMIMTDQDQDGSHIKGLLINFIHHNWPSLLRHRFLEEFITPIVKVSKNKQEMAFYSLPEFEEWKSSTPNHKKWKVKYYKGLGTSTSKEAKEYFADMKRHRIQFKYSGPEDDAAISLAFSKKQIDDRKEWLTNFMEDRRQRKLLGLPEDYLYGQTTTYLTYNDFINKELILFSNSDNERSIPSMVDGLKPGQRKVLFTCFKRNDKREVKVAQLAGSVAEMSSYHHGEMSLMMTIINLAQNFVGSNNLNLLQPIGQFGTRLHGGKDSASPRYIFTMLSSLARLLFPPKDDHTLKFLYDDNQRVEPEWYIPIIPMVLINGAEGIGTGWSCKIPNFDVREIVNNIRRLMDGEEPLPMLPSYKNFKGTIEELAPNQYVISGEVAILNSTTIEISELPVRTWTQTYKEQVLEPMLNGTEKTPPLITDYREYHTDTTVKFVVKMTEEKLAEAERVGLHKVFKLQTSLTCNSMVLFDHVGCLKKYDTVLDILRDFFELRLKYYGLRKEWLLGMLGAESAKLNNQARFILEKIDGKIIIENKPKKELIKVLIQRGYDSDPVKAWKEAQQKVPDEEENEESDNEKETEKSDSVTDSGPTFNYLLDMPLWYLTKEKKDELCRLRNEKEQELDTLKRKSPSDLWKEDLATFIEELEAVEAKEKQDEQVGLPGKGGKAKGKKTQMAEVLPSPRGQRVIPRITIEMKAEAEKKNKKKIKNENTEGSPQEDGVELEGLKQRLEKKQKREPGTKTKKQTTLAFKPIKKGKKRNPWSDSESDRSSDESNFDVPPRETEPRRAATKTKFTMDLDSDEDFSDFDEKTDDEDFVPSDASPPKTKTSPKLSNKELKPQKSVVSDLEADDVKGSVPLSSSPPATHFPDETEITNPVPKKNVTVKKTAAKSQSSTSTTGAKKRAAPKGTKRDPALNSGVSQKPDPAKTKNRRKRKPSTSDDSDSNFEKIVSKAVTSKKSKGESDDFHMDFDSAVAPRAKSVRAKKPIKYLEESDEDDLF

Compound	topoisomerase II inhibition (in words)
CSC1=Nc2c(O)c(O)c(Cl)c3c2=C1CCN=3 [Batzelline B]	significantly inhibited topoisomerase II activity
CSc1c2c3c(n1C)C(=O)C(N)=C(Cl)C3=NCC2 [Isobatzelline A]	significantly inhibited topoisomerase II activity
N=C1C(Cl)=C(N)C(=O)c2[nH]cc(C(O)CO)c21 (centres unmarked) [Secobatzelline A]	significantly inhibited topoisomerase II activity
NC1=C(Cl)C(=O)c2c(C(O)CO)c[nH]c2C1=O (centres unmarked) [Secobatzelline B]	no DNA intercalation or topoisomerase II inhibition
Cn1cc2ccnc3c2c1C(=O)C(N)=C3Cl [Isobatzelline E]	significantly inhibited topoisomerase II activity

same assay, conditions: 25 μg/ml; decatenation of kinetoplast DNA, 30 minutes

% Inhibition topoisomeraseII	Compound
63 ^* %	CSC1=Nc2c(O)c(O)c(Cl)c3c2=C1CCN=3 [Batzelline B]
36 ^* %	CSc1c2c3c(n1C)C(=O)C(N)=C(Cl)C3=NCC2 [Isobatzelline A]
26%	CSc1c2ccnc3c2c(n1C)C(=O)C(N)=C3Cl [Isobatzelline D]
95 ^* %	Cn1cc2ccnc3c2c1C(=O)C(N)=C3Cl [Isobatzelline E]

same assay, conditions: read-out: % Inhibition topoisomeraseII

Compound	inhibition at 25 µg/mL
Cn1cc2c3c1C(=O)C(N)=C(Cl)C3=NCC2 [Isobatzelline C]	27%
CSc1c2c3c(n1C)C(=O)C(=O)C(Cl)=C3NCC2 [Batzelline A]	58%
N=C1C(Cl)=C(N)C(=O)c2[nH]cc(C(O)CO)c21 (centres unmarked) [Secobatzelline A]	61%
NC1=C(Cl)C(=O)c2c(C(O)CO)c[nH]c2C1=O (centres unmarked) [Secobatzelline B]	13%

system: genomic salmon testes DNA; experiment: DNA intercalation assay; type: binding; details: 25 μg/ml; ethidium bromide displacement
Procedure, shortened: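 Genomic salmon testes DNA (0.5 μg) was equilibrated with 1.27 μM ethidium bromide for 30 min at room temperature. Test compound (5 or 25 μg/ml), methanol vehicle, 1 μM doxorubicin (positive control) or 100 μM etoposide (negative control) was added for a further 30 min. Ethidium displacement was read as a fluorescence decrease (ex 340, em 590 nm). Mean of 3 experiments ± standard deviation.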

% DNA intercalation	Compound
21%	CSC1=Nc2c(O)c(O)c(Cl)c3c2=C1CCN=3 [Batzelline B]
54 ^** %	CSc1c2c3c(n1C)C(=O)C(N)=C(Cl)C3=NCC2 [Isobatzelline A]
47 ^** %	CSc1c2ccnc3c2c(n1C)C(=O)C(N)=C3Cl [Isobatzelline D]

Compound	% DNA intercalation
Cn1cc2c3c1C(=O)C(N)=C(Cl)C3=NCC2 [Isobatzelline C]	56 ^** %
CSc1c2c3c(n1C)C(=O)C(=O)C(Cl)=C3NCC2 [Batzelline A]	18%

same assay, conditions: 5 and 25 μg/ml

DNA intercalation (in words)	Compound
significant intercalation into DNA	CSc1c2c3c(n1C)C(=O)C(N)=C(Cl)C3=NCC2 [Isobatzelline A]
significant intercalation into DNA	N=C1C(Cl)=C(N)C(=O)c2[nH]cc(C(O)CO)c21 (centres unmarked) [Secobatzelline A]
no DNA intercalation	NC1=C(Cl)C(=O)c2c(C(O)CO)c[nH]c2C1=O (centres unmarked) [Secobatzelline B]
significant intercalation into DNA	Cn1cc2ccnc3c2c1C(=O)C(N)=C3Cl [Isobatzelline E]

Compound	DNA intercalation (in words)
CSc1c2c3c(n1C)C(=O)C(=O)C(Cl)=C3NCC2 [Batzelline A]	no DNA intercalation

system: Panc-1; experiment: Cell viability assay; type: cell-based, human; details: Homo sapiens, PANC-1, 72 h, read-out: IC50 (μM) Panc-1
Procedure, shortened: as §1

IC50	Compound
10.4 ± 1.16 µM	N=C1C(Cl)=C(N)C(=O)c2[nH]cc(C(O)CO)c21 (centres unmarked) [Secobatzelline A]
17.4 ± 0.281 µM	NC1=C(Cl)C(=O)c2c(C(O)CO)c[nH]c2C1=O (centres unmarked) [Secobatzelline B]
5.73 ± 0.682 µM	O=c1[nH]cc(F)c(=O)[nH]1 [5-Fluorouracil, 5-fluorouracil, reference compound]

Compound	IC50
Cn1cc2c3c1C(=O)C(N)=C(Cl)C3=NCC2 [Isobatzelline C]	9.98 ± 0.384 µM
CSc1c2c3c(n1C)C(=O)C(=O)C(Cl)=C3NCC2 [Batzelline A]	> 17.7 µM

same assay, conditions: read-out: IC50 (μM) Panc-1; MTT, 72 hours, n=4 ± SE

IC50	Compound
> 18.6 µM	CSC1=Nc2c(O)c(O)c(Cl)c3c2=C1CCN=3 [Batzelline B]
9.37 ± 0.536 µM	CSc1c2c3c(n1C)C(=O)C(N)=C(Cl)C3=NCC2 [Isobatzelline A]
5.72 ± 0.253 µM	CSc1c2ccnc3c2c(n1C)C(=O)C(N)=C3Cl [Isobatzelline D]
> 21.5 µM	Cn1cc2ccnc3c2c1C(=O)C(N)=C3Cl [Isobatzelline E]

system: Panc-1; experiment: not given; details: read-out: IC50 (μM) Panc-1; ref Li et al ([14]); cited from earlier work

Compound	IC50
Nc1ccn([C@@H]2O[C@H](CO)[C@@H](O)C2(F)F)c(=O)n1 [Gemcitabine, gemcitabine]	7.2 µM

system: MIA PaCa2; experiment: Cell viability assay; type: cell-based, human; details: Homo sapiens, MIA PaCa-2, 72 h, read-out: IC50 (μM) MIA PaCa2
Procedure, shortened: as §1

IC50	Compound
5.63 ± 0.739 µM	N=C1C(Cl)=C(N)C(=O)c2[nH]cc(C(O)CO)c21 (centres unmarked) [Secobatzelline A]
> 19.5 µM	NC1=C(Cl)C(=O)c2c(C(O)CO)c[nH]c2C1=O (centres unmarked) [Secobatzelline B]
8.31 ± 0.357 µM	O=c1[nH]cc(F)c(=O)[nH]1 [5-Fluorouracil, 5-fluorouracil, reference compound]

Compound	IC50
Cn1cc2c3c1C(=O)C(N)=C(Cl)C3=NCC2 [Isobatzelline C]	2.34 ± 0.0977 µM
CSc1c2c3c(n1C)C(=O)C(=O)C(Cl)=C3NCC2 [Batzelline A]	> 17.7 µM

same assay, conditions: read-out: IC50 (μM) MIA PaCa2; MTT, 72 hours, n=4 ± SE

IC50	Compound
> 18.6 µM	CSC1=Nc2c(O)c(O)c(Cl)c3c2=C1CCN=3 [Batzelline B]
4.34 ± 0.22 µM	CSc1c2c3c(n1C)C(=O)C(N)=C(Cl)C3=NCC2 [Isobatzelline A]
2.67 ± 0.295 µM	CSc1c2ccnc3c2c(n1C)C(=O)C(N)=C3Cl [Isobatzelline D]
> 21.5 µM	Cn1cc2ccnc3c2c1C(=O)C(N)=C3Cl [Isobatzelline E]
